Here are results for 16 molecules from ChEMBL document CHEMBL1125242, “Synthesis and anticonvulsant activity of 1-acyl-2-pyrrolidinone derivatives” (J Med Chem, 1991).

Some results are limits rather than exact numbers.

Data set [1] is filed under the species Rattus norvegicus. Kind of data set: Degradation rate constant in biological media of rat liver homogenates. The class given is ADME, organism-based. In outline:
(§1)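 Tissues come from male ddY mice (20–30 g) and male Wistar rats (200–250 g). Liver and brain are homogenized at 0–5 °C to 40% in pH 7.4 isotonic phosphate buffer and spun at 2500g for 15 min; the supernatant is used. Plasma is also used. A 0.1 M acetonitrile stock gives 1 mM final. Incubation at 37 ± 0.2 °C; apparent rate constant in h⁻¹.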

For data set [2], the species on record is Mus musculus. As to the kind of experiment: Degradation rate constant in biological media of mouse brain homogenates. Format: ADME, organism-based. In outline: as §1
The species entered for data set [3] is Mus musculus. As to the kind of experiment: Compounds were evaluated for the effect on electroconvulsive-shock-induced disruption (ECS) of the memory of passive avoidance response (antiamnesic activity) in mice and expressed as learning time. The class given is functional. Summed up: (§2)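 Male ddY mice (20–25 g) are dosed i.p. at 200 mg/kg as a suspension in pH 7.4 isotonic phosphate buffer with 1% CMC-Na (0.1 mL/10 g), 60 min before training. A two-compartment step-through box is used: lighted compartment, darkened compartment with grid floor, 30 V foot shock. Memory is disrupted by electroconvulsive shock. Mean ± SEM; Student's t test versus the ECS group.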

Data set [4] is described as follows: Apparent partition coefficient between 1-octanol and pH 5.0 phosphate buffer (0.1 M) at 37 degrees Centigrade. The class given is physicochemical. To be noted: 1-octanol/phosphate buffer, read-out: LogD5.0. In outline: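 Final drug concentration 2 mM. The value is reported as the log of the apparent partition coefficient.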
The species named for data set [5] is Mus musculus. Kind of data set: Survival ratio was calculated for determination of dose dependency. The class given is functional. In outline:
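In male ddY mice (20–30 g), compound was given i.p. at varied doses as a suspension in pH 7.4 isotonic phosphate buffer with 1% CMC-Na, 15 min before s.c. picrotoxin 5 mg/kg. Dosing volume was 0.1 mL/10 g. Over 2 h of observation, the fraction of mice surviving was recorded at each dose to define dose dependency.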

The species entered for data set [6] is Mus musculus. As to the kind of experiment: Compounds were evaluated for the effect on electroconvulsive-shock-induced disruption (ECS) of the memory of passive avoidance response (antiamnesic activity) in mice and expressed as latency. The class given is functional. In outline:
as §2

The species named for data set [7] is Mus musculus. Kind of data set: Latency to the protection against lethality by picrotoxin was measured and evaluated as a percent of the control in mice. Also noted: concentration or dose not given beside the values. The class given is functional. In outline: (§3)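 Male ddY mice (20–30 g) were given compound i.p. at 200 mg/kg as a suspension in pH 7.4 isotonic phosphate buffer with 1% CMC-Na, 15 min before s.c. picrotoxin 5 mg/kg. Dosing volume was 0.1 mL/10 g, and controls received vehicle. Latency to generalized clonic seizure and survival time were each expressed as % of control.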

Data set [8] is filed under the species Rattus norvegicus. Kind of data set: Degradation rate constant in biological media of rat plasma homogenates. Format: ADME, organism-based. Summed up:
as §1

Data set [9] concerns Mus musculus. As to the kind of experiment: Sleeping time in mice after administration in mice induced by sodium pentobarbital. The class given is functional. Summed up:
(§4)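 Male ddY mice (20–30 g) are dosed i.p. at 50 mg/kg as a suspension in pH 7.4 isotonic phosphate buffer with 1% CMC-Na (0.1 mL/10 g), 30 min before i.p. sodium pentobarbital (45 mg/kg). Loss of righting reflex and sleeping time are recorded per mouse. Mean ± SEM; Student's t test versus control.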

For data set [10], the species on record is Mus musculus. Kind of data set: Latency to the onset of generalized clonic epileptic seizures by picrotoxin was measured and evaluated as a percent of the control in mice. The class given is functional. Also on record: concentration or dose not given beside the values. Summed up:
as §3

Data set [11] is described as follows: Degradation rate constant in the buffer solution(pH 7.4) was studied as a measure of the stability of the compound. Format: physicochemical. Summed up: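 A 0.1 M acetonitrile stock is added to preheated pH 7.4 phosphate buffer (0.1 M total, ionic strength 0.3 with NaCl) to 1 mM at 37 ± 0.2 °C. Aliquots are sampled over time. Pseudo-first-order fit gives the apparent rate constant in h⁻¹.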

The species entered for data set [12] is Mus musculus. Kind of data set: Degradation rate constant in biological media of mouse liver homogenates. Format: ADME, organism-based. Summed up:
as §1

In data set [13] the test system is Mus musculus. Kind of data set: Onset for sleeping time after administration in mice induced by sodium pentobarbital. Format: functional. In outline: as §4
The nature of data set [14]: Solubility in pH 5.0 phosphate buffer (0.1 M) at 37 degrees Centigrade; Miscible. The class given is physicochemical.
The species entered for data set [15] is Rattus norvegicus. Kind of data set: Degradation rate constant in biological media of rat brain homogenates. The class given is ADME, organism-based. Summed up:
as §1

The species named for data set [16] is Mus musculus. Kind of data set: Compounds were evaluated for the effect on electroconvulsive-shock-induced disruption (ECS) of the memory of passive avoidance response (anti-amnesic activity) in mice and expressed as latency. The class given is functional. Summed up: as §2

In the case of `CC(=O)N1CCCC1=O`, the Degradation rate constant in the data set listed under Rattus norvegicus [1] worked out at 0.097 h⁻¹; in the data set listed under Mus musculus [2], 0.01 h⁻¹; in the data set listed under Rattus norvegicus [8], 0.028 h⁻¹; in [11], 0.015 h⁻¹; in the data set filed under Mus musculus [12], 0.221 h⁻¹; in the data set listed under Rattus norvegicus [15] it was 0.014 h⁻¹. The molecule further had a Learning time in the data set listed under Mus musculus [3] of 15.3 s. The logD in [4] is -0.05. The Survival ratio in the data set listed under Mus musculus [5] is 0. Besides, the Latency in the data set listed under Mus musculus [6] is 101.7 s. Also, the Survival time in the data set listed under Mus musculus [7] turned out to be 144%. Moreover, the Sleeping time in the data set with Mus musculus [9] is given as 38.2 min. Moreover, the “Latency to clonic seizure onset (% of control)” value (shortened to “Latency … (% of control)”) in the data set listed under Mus musculus [10] came out at 97%. This molecule also showed an Onset for sleep with Mus musculus [13] of 6.9 min. In addition, the Saq entry in data set [14] is on record as “Miscible”.
Consider `CCCCCCC(=O)N1CCCC1=O`, for which the Degradation rate constant in the data set filed under Rattus norvegicus [1] worked out at 14.6 h⁻¹; in the data set listed under Mus musculus [2], 0.086 h⁻¹; in the data set filed under Rattus norvegicus [8] it was 0.056 h⁻¹; in data set [11], 0.012 h⁻¹; in the data set listed under Mus musculus [12], 11.9 h⁻¹; in the data set listed under Rattus norvegicus [15] it was 0.075 h⁻¹. This molecule gave a Learning time in the data set listed under Mus musculus [3] of 20.4 s. Besides, in [4], the logD worked out at 3.04. Besides, in the data set listed under Mus musculus [5], the Survival ratio is 0. In addition, in the data set listed under Mus musculus [16], the Latency is given as 240.6 s. The molecule also yielded a Survival time in the data set listed under Mus musculus [7] of 116%. This molecule registered a Sleeping time with Mus musculus [9] of 61.8 min. In addition, the “Latency … (% of control)” value in the data set listed under Mus musculus [10] worked out at 124%. Further, in the data set with Mus musculus [13], the Onset for sleep is recorded as 7.9 min.
Take `CCCCC(=O)N1CCCC1=O`: in the data set filed under Mus musculus [5], the Survival ratio was 0. Also, in the data set filed under Mus musculus [7], the Survival time turned out to be 107%. Moreover, in the data set listed under Mus musculus [10], the “Latency … (% of control)” value came to 78%.
As to `CCCC(=O)N1CCCC1=O`, the Degradation rate constant in the data set listed under Rattus norvegicus [1] was found to be 3.11 h⁻¹; in the data set filed under Mus musculus [2] it was 0.016 h⁻¹; in the data set filed under Rattus norvegicus [8], 0.054 h⁻¹; in data set [11], 0.006 h⁻¹; in the data set listed under Mus musculus [12] it was 1.35 h⁻¹; in the data set filed under Rattus norvegicus [15], 0.016 h⁻¹. Also, the logD in data set [4] came out at 1.18. Moreover, in the data set listed under Mus musculus [5], the Survival ratio is 0. Also, in the data set listed under Mus musculus [7], the Survival time turned out to be 142%. The Sleeping time with Mus musculus [9] is 92 min. For the same molecule, the “Latency … (% of control)” value in the data set filed under Mus musculus [10] amounted to 92%. This molecule yielded an Onset for sleep in the data set with Mus musculus [13] of 7.2 min.
For `CCCCCCCCCC(=O)N1CCCC1=O`, the Degradation rate constant in the data set listed under Rattus norvegicus [1] stood at 2.87 h⁻¹; in the data set filed under Mus musculus [2], 0.326 h⁻¹; in the data set filed under Rattus norvegicus [8] it was 0.025 h⁻¹; in data set [11], 0.008 h⁻¹; in the data set filed under Mus musculus [12], 2.53 h⁻¹; in the data set filed under Rattus norvegicus [15], 0.381 h⁻¹. Moreover, the logD in [4] was determined as 4.33. The Survival ratio in the data set listed under Mus musculus [5] is given as 50. Further, the Survival time in the data set filed under Mus musculus [7] worked out at 364%. Also, the “Latency … (% of control)” value in the data set filed under Mus musculus [10] was 302%.
Turning to `CCC(=O)N1CCCC1=O`, in the data set listed under Mus musculus [5], the Survival ratio was 0. The same molecule came in with a Survival time in the data set filed under Mus musculus [7] of 112%. Moreover, the “Latency … (% of control)” value in the data set filed under Mus musculus [10] worked out at 104%.
As to `O=C(O)CCC(=O)N1CCCC1=O`, the Survival ratio in the data set filed under Mus musculus [5] is 0. Further, in the data set filed under Mus musculus [7], the Survival time worked out at 93%. The “Latency … (% of control)” value in the data set filed under Mus musculus [10] is listed as 113%.
The like results for `O=C1CCCN1C(=O)c1ccccc1` were, in that order, 0, 93% and 114%.
Regarding `CCCCCCCCCCCC(=O)NCCCC(=O)O`, in the data set filed under Mus musculus [5], the Survival ratio is listed as 60. In the data set filed under Mus musculus [7], the Survival time is recorded as 388%. In addition, the “Latency … (% of control)” value in the data set listed under Mus musculus [10] is 493%.
The like results for `CC(C)(C)C(=O)N1CCCC1=O` were, in that order, 0, 120% and 101%.
For `O=C1CCCN1C(=O)Cc1ccccc1`, the Survival ratio in the data set filed under Mus musculus [5] was 33. In the data set filed under Mus musculus [7], this molecule had a Survival time of 281%. Moreover, in the data set listed under Mus musculus [10], the “Latency … (% of control)” value was 106%.
As for `CCCCCCCCCCCC(=O)N1CCCC1=O`, the Degradation rate constant was found to be 1.23 h⁻¹ in the data set filed under Rattus norvegicus [1]; 0.155 h⁻¹ in the data set listed under Mus musculus [2]; 0.016 h⁻¹ in the data set listed under Rattus norvegicus [8]; 0.007 h⁻¹ in data set [11]; 0.789 h⁻¹ in the data set listed under Mus musculus [12]; 0.233 h⁻¹ in the data set listed under Rattus norvegicus [15]. For the same molecule, in the data set filed under Mus musculus [3], the Learning time is reported as 19.4 s. The logD in data set [4] came out at 5.05. Further, the Survival ratio in the data set listed under Mus musculus [5] is given as 80. Further, the Latency in the data set listed under Mus musculus [6] turned out to be 278.8 s. The molecule further yielded a Survival time in the data set filed under Mus musculus [7] of 494%. The Sleeping time in the data set on Mus musculus [9] amounted to 47.4 min. In addition, the “Latency … (% of control)” value in the data set filed under Mus musculus [10] was 129%. Also, the Onset for sleep in the data set on Mus musculus [13] came to 9.6 min.
With `O=C1CCCN1` [2-PYRROLIDONE], the Degradation rate constant is 0.03 h⁻¹ in the data set listed under Rattus norvegicus [1]; 0.002 h⁻¹ in the data set listed under Mus musculus [2]; 0.018 h⁻¹ in the data set filed under Rattus norvegicus [8]; less than 0.0001 h⁻¹ in [11]; 0.034 h⁻¹ in the data set listed under Mus musculus [12]; 0.016 h⁻¹ in the data set listed under Rattus norvegicus [15]. Further, the Survival ratio in the data set listed under Mus musculus [5] is on record as 0. The molecule also came in with a Survival time in the data set listed under Mus musculus [7] of 102%. In the data set with Mus musculus [9], the Sleeping time is given as 24.8 min. For the same molecule, the “Latency … (% of control)” value in the data set filed under Mus musculus [10] is on record as 107%. In the data set on Mus musculus [13], this molecule came in with an Onset for sleep of 10.2 min. Also, the Saq entry in data set [14] was “Miscible”.
As for `CCC1(C)CC(=O)NC1=O` (stereo unspecified) [ETHOSUXIMIDE], in the data set filed under Mus musculus [5], the Survival ratio is 100. In the data set filed under Mus musculus [7], the Survival time is 577%. Besides, the “Latency … (% of control)” value in the data set listed under Mus musculus [10] turned out to be 792%.
For `NCCCC(=O)O` [GAMMA-AMINOBUTYRIC ACID], the logD in data set [4] is -3.33. For the same molecule, the Survival time in the data set filed under Mus musculus [7] is reported as 112%. In the data set on Mus musculus [9], this molecule returned a Sleeping time of 25.7 min. Further, in the data set filed under Mus musculus [10], the “Latency … (% of control)” value was determined as 115%. This molecule registered an Onset for sleep in the data set with Mus musculus [13] of 10.1 min.
Turning to `CCCC(CCC)C(=O)O` [VALPROIC ACID], in the data set filed under Mus musculus [5], the Survival ratio was 63. This molecule registered a Survival time in the data set listed under Mus musculus [7] of 472%. Moreover, in the data set on Mus musculus [9], the Sleeping time is 36.4 min. Besides, the “Latency … (% of control)” value in the data set listed under Mus musculus [10] is on record as 171%. Moreover, the “Onset for sleep, min” value with Mus musculus [13] came to 10.
